{"source": "ChEMBL document CHEMBL1140748", "about": "“Synthesis and biological evaluation of novel 2,4-diaminoquinazoline derivatives as SMN2 promoter activators for the potential treatment of spinal muscular atrophy” (J Med Chem, 2008)", "key": {"[1]": {"assay": "Increase in SMN2 mRNA expression in mouse NSC34 cells at 500 nM relative to control", "format": "functional", "in_short": "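NSC-34 mouse motor neuron hybrid cells were treated for 18 h with compound in DMSO at final 500 nM or 50 nM (0.5% DMSO final), with 100 nM TSA as reference. Total RNA was then isolated and reverse-transcribed, and mouse SMN mRNA was measured by TaqMan qPCR in triplicate. Values were normalized to β-actin and expressed as 2^(-ΔCT), with Student's t test.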"}, "Fibroblast [2]": {"test_system": "Fibroblast", "assay": "Increase in number of cells with Cajal bodies containing SMN2 protein in human fibroblasts from spinal muscular atrophy patient at 100 nM after 5 days relative to control", "format": "functional, cell-based"}, "CYP1A2": {"molecular_target": "T1, CYP1A2 (Homo sapiens, UniProt P05177)", "T1 sequence (P05177 whole entry)": "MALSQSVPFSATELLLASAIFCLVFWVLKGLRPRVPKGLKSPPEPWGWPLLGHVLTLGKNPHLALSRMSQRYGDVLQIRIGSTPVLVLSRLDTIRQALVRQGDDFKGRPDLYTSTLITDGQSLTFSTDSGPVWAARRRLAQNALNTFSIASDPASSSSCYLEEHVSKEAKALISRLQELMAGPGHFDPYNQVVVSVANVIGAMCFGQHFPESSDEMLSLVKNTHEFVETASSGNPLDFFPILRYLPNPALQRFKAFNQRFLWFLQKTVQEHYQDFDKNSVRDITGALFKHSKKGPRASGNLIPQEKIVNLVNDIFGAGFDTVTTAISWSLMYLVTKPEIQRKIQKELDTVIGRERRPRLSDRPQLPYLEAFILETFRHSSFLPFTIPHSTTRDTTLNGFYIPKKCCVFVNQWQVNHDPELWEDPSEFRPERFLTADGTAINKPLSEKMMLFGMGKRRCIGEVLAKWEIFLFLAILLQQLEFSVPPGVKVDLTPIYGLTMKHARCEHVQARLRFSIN", "assay": "Inhibition of CYP1A2 at 10 uM", "format": "ADME"}, "[3]": {"assay": "Volume of distribution at steady state in NMRI mouse plasma at 2 mg/kg, iv", "format": "ADME, organism-based", "set-up": "dose 2 mg/kg, route intravenous", "details": "read-out: Vdss", "in_short": "(§1)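 Mice given a single iv dose of 2 mg/kg in 30% solutol. Parent compound measured in plasma and brain by LC/MS/MS. PK parameters (AUClast, predicted clearance, Vss, t1/2, MRT) were derived from the concentration–time profile and reported with SD.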"}, "[4]": {"assay": "Mean residence time (0 to infinity) in NMRI mouse brain at 2 mg/kg, iv", "format": "ADME, organism-based", "set-up": "dose 2 mg/kg, route intravenous", "in_short": "as §1"}, "[5]": {"assay": "Drug level in NMRI mouse brain at 2 mg/kg, iv after 15 mins", "format": "ADME, organism-based", "set-up": "dose 2 mg/kg, route intravenous", "details": "read-out: Drug uptake", "in_short": "(§2)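 Single iv dose of 2 mg/kg in 30% solutol to mice. Plasma and brain sampled at 15 min and 2 h postdose, n = 4 mice per time point. Parent compound quantified by LC/MS/MS; brain levels given as ng/g and plasma as ng/mL.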"}, "[6]": {"assay": "Drug level in NMRI mouse plasma at 2 mg/kg, iv after 120 mins", "format": "ADME, organism-based", "set-up": "dose 2 mg/kg, route intravenous", "in_short": "as §2"}, "CYP2C19": {"molecular_target": "CYP2C19 (Homo sapiens, UniProt P33261)", "sequence (P33261 whole entry)": "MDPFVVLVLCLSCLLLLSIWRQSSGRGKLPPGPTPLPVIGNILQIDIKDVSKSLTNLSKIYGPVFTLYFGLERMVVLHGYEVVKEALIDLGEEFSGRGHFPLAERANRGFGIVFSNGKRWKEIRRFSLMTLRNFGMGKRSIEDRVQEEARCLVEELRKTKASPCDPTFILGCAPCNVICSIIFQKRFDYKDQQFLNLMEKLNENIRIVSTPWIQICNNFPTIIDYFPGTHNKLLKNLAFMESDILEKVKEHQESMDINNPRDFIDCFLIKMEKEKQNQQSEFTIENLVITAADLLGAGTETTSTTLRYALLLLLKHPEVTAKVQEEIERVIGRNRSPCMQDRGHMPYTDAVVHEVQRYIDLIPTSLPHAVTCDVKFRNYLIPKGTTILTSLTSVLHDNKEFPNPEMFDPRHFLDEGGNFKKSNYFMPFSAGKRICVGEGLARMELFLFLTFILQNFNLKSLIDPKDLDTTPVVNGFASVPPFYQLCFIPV", "assay": "Inhibition of CYP2C19 at 10 uM", "format": "ADME"}, "[7]": {"assay": "Drug level in NMRI mouse plasma at 2 mg/kg, iv after 15 mins", "format": "ADME, organism-based", "set-up": "dose 2 mg/kg, route intravenous", "in_short": "as §2"}, "[8]": {"assay": "Activation of SMN2 promoter in mouse NSC34 cells assessed as induction of beta-lactamase activity relative to nonactivated cells", "format": "functional"}, "[9]": {"assay": "Activation of SMN2 promoter in mouse NSC34 cells assessed as induction of beta-lactamase activity", "format": "functional, cell-based", "details": "Mus musculus, NSC-34"}, "[10]": {"assay": "Cmax in NMRI mouse brain at 10 mg/kg, po", "format": "ADME, organism-based", "set-up": "dose 10 mg/kg, route oral"}, "Dihydrofolate reductase": {"molecular_target": "T2, Dihydrofolate reductase (Homo sapiens, UniProt P00374)", "T2 sequence (P00374 whole entry)": "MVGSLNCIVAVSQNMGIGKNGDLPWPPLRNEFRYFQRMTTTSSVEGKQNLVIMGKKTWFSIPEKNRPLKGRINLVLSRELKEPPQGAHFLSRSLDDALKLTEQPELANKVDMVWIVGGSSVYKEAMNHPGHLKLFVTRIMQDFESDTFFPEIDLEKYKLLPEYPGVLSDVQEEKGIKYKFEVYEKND", "assay": "Inhibition of human recombinant DHFR"}, "Fibroblast [11]": {"test_system": "Fibroblast", "assay": "Increase in SMN2 mRNA expression in human fibroblasts from spinal muscular atrophy patient", "format": "functional, cell-based"}, "Cytochrome P450 2D6": {"molecular_target": "Cytochrome P450 2D6 (Homo sapiens, UniProt P10635)", "sequence (P10635 whole entry)": "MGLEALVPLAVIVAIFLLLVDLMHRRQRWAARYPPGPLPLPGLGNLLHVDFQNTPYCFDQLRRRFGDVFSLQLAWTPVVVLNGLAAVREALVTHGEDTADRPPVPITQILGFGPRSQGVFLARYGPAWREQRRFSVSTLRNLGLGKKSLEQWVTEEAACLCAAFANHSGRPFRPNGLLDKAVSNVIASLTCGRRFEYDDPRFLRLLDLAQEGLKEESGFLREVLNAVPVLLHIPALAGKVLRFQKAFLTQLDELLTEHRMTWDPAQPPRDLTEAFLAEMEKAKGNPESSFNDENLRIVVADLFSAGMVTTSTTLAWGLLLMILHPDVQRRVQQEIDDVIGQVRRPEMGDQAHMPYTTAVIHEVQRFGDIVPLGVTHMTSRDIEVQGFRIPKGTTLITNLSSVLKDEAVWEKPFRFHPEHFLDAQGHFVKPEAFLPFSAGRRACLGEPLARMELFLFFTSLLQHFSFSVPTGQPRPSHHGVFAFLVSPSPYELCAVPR", "assay": "Inhibition of human CYP2D6", "format": "ADME"}, "Mus musculus [12]": {"test_system": "Mus musculus", "assay": "AUC (last) in NMRI mouse brain at 10 mg/kg, po", "format": "ADME, organism-based", "set-up": "time 0 - last, dose 10 mg/kg, route oral", "details": "in vivo"}, "[13]": {"assay": "Clearance in NMRI mouse plasma at 2 mg/kg, iv", "format": "ADME, organism-based", "set-up": "dose 2 mg/kg, route intravenous", "in_short": "as §1"}, "[14]": {"assay": "Half life in NMRI mouse brain at 2 mg/kg, iv", "format": "ADME, organism-based", "set-up": "dose 2 mg/kg, route intravenous", "in_short": "as §1"}, "[15]": {"assay": "AUC (last) in NMRI mouse plasma at 2 mg/kg, iv", "format": "ADME, organism-based", "set-up": "time 0 - last, dose 2 mg/kg, route intravenous", "in_short": "as §1"}, "CYP3A4": {"molecular_target": "CYP3A4 (Homo sapiens, UniProt P08684)", "sequence (P08684 whole entry)": "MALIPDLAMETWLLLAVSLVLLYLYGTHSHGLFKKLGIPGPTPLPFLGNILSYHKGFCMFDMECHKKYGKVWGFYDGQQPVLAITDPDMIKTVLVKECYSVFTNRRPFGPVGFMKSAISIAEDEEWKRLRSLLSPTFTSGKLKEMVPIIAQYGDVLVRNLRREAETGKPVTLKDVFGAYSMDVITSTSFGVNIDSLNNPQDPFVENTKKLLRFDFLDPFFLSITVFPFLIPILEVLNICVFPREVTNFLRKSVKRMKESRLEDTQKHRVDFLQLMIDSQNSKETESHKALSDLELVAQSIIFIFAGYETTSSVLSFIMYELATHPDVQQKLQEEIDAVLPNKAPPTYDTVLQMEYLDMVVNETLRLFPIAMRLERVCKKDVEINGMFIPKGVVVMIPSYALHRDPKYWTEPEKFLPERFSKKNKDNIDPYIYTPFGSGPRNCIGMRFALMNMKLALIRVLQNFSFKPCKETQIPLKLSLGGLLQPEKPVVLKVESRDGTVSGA", "assay": "Inhibition of CYP3A4 at 10 uM", "format": "ADME"}, "CYP2C9": {"molecular_target": "CYP2C9 (Homo sapiens, UniProt P11712)", "sequence (P11712 whole entry)": "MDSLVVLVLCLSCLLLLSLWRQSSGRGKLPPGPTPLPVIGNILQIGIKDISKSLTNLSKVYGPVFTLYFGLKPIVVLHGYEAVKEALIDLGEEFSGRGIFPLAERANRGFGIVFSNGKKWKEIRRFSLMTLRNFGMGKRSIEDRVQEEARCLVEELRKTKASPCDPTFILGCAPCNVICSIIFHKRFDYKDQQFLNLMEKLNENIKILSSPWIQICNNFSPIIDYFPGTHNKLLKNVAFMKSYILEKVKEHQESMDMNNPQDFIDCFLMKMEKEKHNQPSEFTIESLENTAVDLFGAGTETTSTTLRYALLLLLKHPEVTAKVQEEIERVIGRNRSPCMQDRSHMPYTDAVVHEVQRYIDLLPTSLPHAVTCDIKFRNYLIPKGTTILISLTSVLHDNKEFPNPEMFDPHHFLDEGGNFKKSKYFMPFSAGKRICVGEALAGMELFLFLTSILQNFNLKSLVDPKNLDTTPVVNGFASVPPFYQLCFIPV", "assay": "Inhibition of CYP2C9 at 10 uM", "format": "ADME"}, "[16]": {"assay": "Half life in NMRI mouse brain at 10 mg/kg, po", "format": "ADME, organism-based", "set-up": "dose 10 mg/kg, route oral"}, "[17]": {"assay": "AUC (last) in NMRI mouse plasma at 10 mg/kg, po", "format": "ADME, organism-based", "set-up": "time 0 - last, dose 10 mg/kg, route oral"}, "[18]": {"assay": "Cmax in NMRI mouse plasma at 10 mg/kg, po", "format": "ADME, organism-based", "set-up": "dose 10 mg/kg, route oral"}, "[19]": {"assay": "Mean residence time (0 to infinity) in NMRI mouse brain at 10 mg/kg, po", "format": "ADME, organism-based", "set-up": "dose 10 mg/kg, route oral"}, "Mus musculus [20]": {"test_system": "Mus musculus", "assay": "AUC (last) in NMRI mouse brain at 2 mg/kg, iv", "format": "ADME, organism-based", "set-up": "time 0 - last, dose 2 mg/kg, route intravenous", "details": "in vivo", "in_short": "as §1"}, "[21]": {"assay": "Drug level in NMRI mouse brain at 2 mg/kg, iv after 120 mins", "format": "ADME, organism-based", "set-up": "dose 2 mg/kg, route intravenous", "details": "read-out: Drug uptake", "in_short": "as §2"}, "Mus musculus [22]": {"test_system": "Mus musculus", "assay": "AUC (0 to infinity ) in NMRI mouse brain at 10 mg/kg, po", "format": "ADME, organism-based", "set-up": "time infinity, dose 10 mg/kg, route oral", "details": "in vivo"}, "Fibroblast [23]": {"test_system": "Fibroblast", "assay": "Increase in number of Cajal bodies containing SMN2 protein in human fibroblasts from spinal muscular atrophy patient at 100 nM after 5 days relative to control", "format": "functional"}, "[24]": {"assay": "AUC (0 to infinity ) in NMRI mouse plasma at 10 mg/kg, po", "format": "ADME, organism-based", "set-up": "time infinity, dose 10 mg/kg, route oral"}, "[25]": {"assay": "Solubility in water", "format": "physicochemical"}}, "data": [{"smiles": "Nc1nc(N)c2c(OCC3CCN(Cc4ccccc4F)CC3)cccc2n1", "values": [{"measurement": "Fold change", "setting": "[1]", "value": 2}, {"measurement": "Activity", "setting": "Fibroblast [2]", "value": "Dose-dependent effect"}, {"measurement": "inhibition at 10 µM", "setting": "CYP1A2", "value": "< 50", "unit": "%"}, {"measurement": "Vd", "setting": "[3]", "value": 38.1, "unit": "L/kg"}, {"measurement": "MRT inf", "setting": "[4]", "value": 22.8, "unit": "h"}, {"measurement": "concentration at 0.25 h", "setting": "[5]", "value": 1420, "unit": "ng/g"}, {"measurement": "concentration at 2 h", "setting": "[6]", "value": 21, "unit": "ng/mL"}, {"measurement": "inhibition at 10 µM", "setting": "CYP2C19", "value": "< 50", "unit": "%"}, {"measurement": "concentration at 0.25 h", "setting": "[7]", "value": 38, "unit": "ng/mL"}, {"measurement": "Activity", "setting": "[8]", "value": 2.4}, {"measurement": "EC50", "setting": "[9]", "value": 0.004, "unit": "µM"}, {"measurement": "Cmax", "setting": "[10]", "value": 765, "unit": "ng/g"}, {"measurement": "IC50", "setting": "Dihydrofolate reductase", "value": "> 125", "unit": "µM"}, {"measurement": "Activity", "setting": "Fibroblast [11]", "value": "Dose-dependent effect"}, {"measurement": "IC50", "setting": "Cytochrome P450 2D6", "value": 9.38, "unit": "µM"}, {"measurement": "AUC", "setting": "Mus musculus [12]", "value": 15485, "unit": "ng·h/g"}, {"measurement": "clearance", "setting": "[13]", "value": 1.4, "unit": "mL/min/kg"}, {"measurement": "half-life", "setting": "[14]", "value": 19, "unit": "h"}, {"measurement": "AUC(0-t)", "setting": "[15]", "value": 2410, "unit": "ng·h/mL"}, {"measurement": "inhibition at 10 µM", "setting": "CYP3A4", "value": "< 50", "unit": "%"}, {"measurement": "inhibition at 10 µM", "setting": "CYP2C9", "value": "< 50", "unit": "%"}, {"measurement": "half-life", "setting": "[16]", "value": 18.8, "unit": "h"}, {"measurement": "AUC(0-t)", "setting": "[17]", "value": 2670, "unit": "ng·h/mL"}, {"measurement": "Cmax", "setting": "[18]", "value": 110, "unit": "ng/mL"}, {"measurement": "MRT inf", "setting": "[19]", "value": 27.3, "unit": "h"}, {"measurement": "AUC", "setting": "Mus musculus [20]", "value": 15724, "unit": "ng·h/g"}, {"measurement": "concentration at 2 h", "setting": "[21]", "value": 1130, "unit": "ng/g"}, {"measurement": "AUC", "setting": "Mus musculus [22]", "value": 18910, "unit": "ng·h/g"}, {"measurement": "Fold change", "setting": "Fibroblast [23]", "value": 5.5}, {"measurement": "AUC(0-inf)", "setting": "[24]", "value": 10900, "unit": "ng·h/mL"}, {"measurement": "solubility", "setting": "[25]", "value": 41.5, "unit": "mg/mL"}]}]}
